For assay [1], the target named is Beta-2 adrenergic receptor (Cavia porcellus) (UniProt Q8K4Z4).
The target in assay [2] is Beta-1 adrenergic receptor (Cavia porcellus) (UniProt B0FL73).
The species named for assay [3] is Rattus norvegicus. The assay is described as follows: Ratio of rat Beta-2 to Beta-1 adrenoceptor antagonism. The format is functional. The method in brief:
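Anesthetized, carotid-cannulated rats were given isoprenaline (0.2 µg kg-1 iv) before and after accumulative iv antagonist doses. The β1 value is the iv dose halving the tachycardia, read by cardiotachometer from the pulse. The β2 value is the iv dose halving the depressor response. The ratio compares these two doses.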

Assay [4] concerns the target Beta-1 adrenergic receptor (Rattus norvegicus) (UniProt P18090). Put plainly: Beta-1 adrenergic receptor blockade measured as inhibition of tachycardia caused by isoprenaline in anesthetized rats when administered intravenously. The format is functional. The method in brief: (§1)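 Anesthetized rats with a catheterized carotid artery for blood pressure. Heart rate was taken from the pulse signal by cardiotachometer. Tachycardia to isoprenaline (0.2 µg kg-1 iv) was recorded before and after accumulative iv doses of antagonist (0.1 mL 100 g-1). The value is the iv dose giving 50% reduction of the isoprenaline tachycardia.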

Assay [5] relates to Rattus norvegicus. Put plainly: Beta-1-adrenoceptor blockade measured as inhibition of tachycardia caused by isoprenaline in anesthetized rats when administered intravenously. The format is functional. As to conditions: iv. In a few lines: as §1
In assay [6] the target is Beta-2 adrenergic receptor (Rattus norvegicus) (UniProt P10608).
Assay [7] concerns the target Beta-1 adrenergic receptor (Rattus norvegicus) (UniProt P18090). Put plainly: Beta-1 adrenergic receptor blockade measured as inhibition of tachycardia caused by isoprenaline in anesthetized rats when administered intravenously; inactive. The format is functional. In a few lines: as §1

Active and inactive are the calls of the source. The rule behind the calls is not given here. A value given as a limit tells only on which side of the number the result lay.

Sequence of Beta-1 adrenergic receptor (Cavia porcellus) (B0FL73 1-467): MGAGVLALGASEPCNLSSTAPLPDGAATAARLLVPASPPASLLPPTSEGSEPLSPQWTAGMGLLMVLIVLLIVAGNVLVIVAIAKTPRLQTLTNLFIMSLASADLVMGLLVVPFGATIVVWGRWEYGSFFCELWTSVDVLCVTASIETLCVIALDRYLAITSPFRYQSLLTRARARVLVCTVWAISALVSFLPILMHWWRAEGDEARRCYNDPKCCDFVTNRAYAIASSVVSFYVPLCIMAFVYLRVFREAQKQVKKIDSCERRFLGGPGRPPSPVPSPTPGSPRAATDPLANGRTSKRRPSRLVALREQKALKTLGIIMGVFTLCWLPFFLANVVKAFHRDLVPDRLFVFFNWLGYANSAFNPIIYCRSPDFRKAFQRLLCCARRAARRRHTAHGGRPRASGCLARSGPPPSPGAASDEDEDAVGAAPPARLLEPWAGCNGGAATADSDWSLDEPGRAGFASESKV
Sequence of Beta-2 adrenergic receptor (Cavia porcellus) (Q8K4Z4 whole entry, looked up): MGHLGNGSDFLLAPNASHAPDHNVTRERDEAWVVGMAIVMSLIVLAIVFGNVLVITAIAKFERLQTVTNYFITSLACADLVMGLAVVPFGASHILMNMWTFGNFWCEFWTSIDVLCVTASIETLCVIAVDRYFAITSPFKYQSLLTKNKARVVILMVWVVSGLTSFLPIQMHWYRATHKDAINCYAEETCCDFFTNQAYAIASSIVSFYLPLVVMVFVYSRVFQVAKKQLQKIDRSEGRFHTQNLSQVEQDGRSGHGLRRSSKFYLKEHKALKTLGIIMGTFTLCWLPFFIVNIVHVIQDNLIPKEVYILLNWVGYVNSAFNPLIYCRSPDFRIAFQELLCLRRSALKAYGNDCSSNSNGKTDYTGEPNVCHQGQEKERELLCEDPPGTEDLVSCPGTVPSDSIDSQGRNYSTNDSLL
Sequence of Beta-1 adrenergic receptor (Rattus norvegicus) (P18090 whole entry, looked up): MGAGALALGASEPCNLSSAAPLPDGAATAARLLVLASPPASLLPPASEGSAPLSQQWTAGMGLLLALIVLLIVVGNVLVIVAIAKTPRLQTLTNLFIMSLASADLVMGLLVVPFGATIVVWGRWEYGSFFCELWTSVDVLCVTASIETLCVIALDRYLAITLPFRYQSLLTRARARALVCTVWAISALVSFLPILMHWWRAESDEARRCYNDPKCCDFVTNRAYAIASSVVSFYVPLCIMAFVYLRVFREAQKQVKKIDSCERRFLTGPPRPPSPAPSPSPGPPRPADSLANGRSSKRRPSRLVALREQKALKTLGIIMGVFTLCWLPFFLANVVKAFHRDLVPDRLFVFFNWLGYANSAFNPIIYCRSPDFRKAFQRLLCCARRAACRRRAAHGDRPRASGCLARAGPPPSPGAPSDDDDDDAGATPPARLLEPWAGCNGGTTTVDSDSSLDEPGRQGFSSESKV
Sequence of Beta-2 adrenergic receptor (Rattus norvegicus) (P10608 whole entry, looked up): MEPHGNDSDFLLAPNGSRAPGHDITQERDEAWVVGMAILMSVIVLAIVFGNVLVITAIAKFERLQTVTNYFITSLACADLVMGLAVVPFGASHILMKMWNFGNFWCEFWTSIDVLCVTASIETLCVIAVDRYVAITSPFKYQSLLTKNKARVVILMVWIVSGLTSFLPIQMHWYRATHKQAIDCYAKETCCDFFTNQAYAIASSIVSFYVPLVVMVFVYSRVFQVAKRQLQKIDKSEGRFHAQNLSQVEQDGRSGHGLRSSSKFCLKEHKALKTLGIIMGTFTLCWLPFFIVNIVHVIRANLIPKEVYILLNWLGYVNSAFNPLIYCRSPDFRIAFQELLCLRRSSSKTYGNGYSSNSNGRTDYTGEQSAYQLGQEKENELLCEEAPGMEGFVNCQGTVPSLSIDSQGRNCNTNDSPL

A word on the ED50: it is the dose that gives a 50% effect, or the effect in half of the subjects. Take `CC(C)NC[C@H](O)COc1ccccc1OCCOCCOCCOCCOc1ccccc1OC[C@@H](O)CNC(C)C`: the Affinity constant came to 4e-05 µM in assay [1] and 0.055 µM in assay [2]. The Ratio in the assay listed under Rattus norvegicus [3] turned out to be 0.55. In assay [4], the ED50 was 0.029 mg/kg.
As for `CC(C)NC[C@H](O)COc1ccccc1OCC(O)COc1ccccc1OC[C@@H](O)CNC(C)C`, the Affinity constant in assay [1] came to 4.4e-05 µM; in assay [2] it was 0.65 µM. Further, the Ratio in the assay listed under Rattus norvegicus [3] was found to be 0.045. Further, in the assay with Rattus norvegicus [5], the ED50 came to 0.993 mg/kg.
Turning to `CC(C)NC[C@H](O)COc1ccc(OCCCCCCCCCCOc2ccc(OC[C@@H](O)CNC(C)C)cc2)cc1`, the Affinity constant in assay [1] was above 10 µM; in assay [2], 0.022 µM. Besides, the ED50 result in assay [6] and in assay [7] was “inactive” in each case.
Take `CC(C)NC[C@@H](O)COc1ccccc1OCCCCCCCCOc1ccccc1OC[C@@H](O)CNC(C)C`: the Affinity constant was found to be 0.046 µM in assay [1] and 0.007 µM in assay [2].
`CC(C)NC[C@@H](O)COc1ccccc1OCCCCCCCCCCCCCCOc1ccccc1OC[C@@H](O)CNC(C)C`: the Affinity constant in assay [1] amounted to 1 µM; in assay [2] it was 0.2 µM.
On to `CC(C)NC[C@@H](O)COc1ccccc1OCCCCCCCCCCCCCCCCCCCCOc1ccccc1OC[C@@H](O)CNC(C)C`, for which the Affinity constant in assay [1] is above 10 µM; in assay [2], 1.5 µM.
`CC(C)NC[C@@H](O)COc1ccccc1OCCCCCCCCCCOc1ccccc1OC[C@@H](O)CNC(C)C`: the Affinity constant in assay [1] is 0.17 µM; in assay [2], 0.004 µM. The Ratio in the assay filed under Rattus norvegicus [3] is 0.26. The compound further showed an ED50 in assay [4] of 0.491 mg/kg.
On to `CC(C)NC[C@@H](O)COc1ccccc1OCCCCCCCCCCCCOc1ccccc1OC[C@@H](O)CNC(C)C`, for which the Affinity constant in assay [1] came out at 0.015 µM; in assay [2], 1 µM.
As to `CC(C)NC[C@H](O)COc1ccc(OCCOCCOc2ccc(OC[C@@H](O)CNC(C)C)cc2)cc1`, the Affinity constant in assay [1] amounted to 0.36 µM; in assay [2] it was 0.01 µM. Also, the Ratio in the assay listed under Rattus norvegicus [3] was determined as 192. In the assay with Rattus norvegicus [5], this compound had an ED50 of 0.052 mg/kg.
For the compound `CC(C)NC[C@H](O)COc1ccc(OCCOCCOCCOCCOc2ccc(OC[C@@H](O)CNC(C)C)cc2)cc1`, the figures for the Affinity constant in assay [1] and in assay [2] were 0.23 µM and 0.1 µM, respectively. Moreover, in the assay filed under Rattus norvegicus [3], the Ratio was above 70. Also, in assay [4], the ED50 was 0.282 mg/kg.
As for `CC(C)NC[C@H](O)COc1ccc(OCCCOc2ccc(OC[C@@H](O)CNC(C)C)cc2)cc1`, the Affinity constant came out at 0.24 µM in assay [1] and 0.2 µM in assay [2]. In the assay filed under Rattus norvegicus [3], the Ratio is above 1.74. Besides, it took a dose of 1.15 mg/kg to reach the 50% effect level with Rattus norvegicus [5] (ED50).
Take `CC(C)NC[C@H](O)COc1ccc(OCCCCCCCCCCCCOc2ccc(OC[C@@H](O)CNC(C)C)cc2)cc1`: the figures for the Affinity constant in assay [1] and in assay [2] were 10 µM and 0.1 µM, respectively.
For `CC(C)NC[C@H](O)COc1ccc(OCCCCCCOc2ccc(OC[C@@H](O)CNC(C)C)cc2)cc1`, the Affinity constant in assay [1] is above 10 µM; in assay [2], 0.01 µM. Also, in the assay listed under Rattus norvegicus [3], the Ratio is 3.3. It took a dose of 0.776 mg/kg to reach the 50% effect level in the assay on Rattus norvegicus [5] (ED50).
As for `CC(C)NC[C@H](O)COc1ccc(OCCCCCCCCOc2ccc(OC[C@@H](O)CNC(C)C)cc2)cc1`, the Affinity constant is 1.5 µM in assay [1] and 0.44 µM in assay [2].
Regarding `CC(C)NC[C@H](O)COc1cccc(OCCCOc2cccc(OC[C@@H](O)CNC(C)C)c2)c1`, the Affinity constant amounted to 0.007 µM in assay [1] and 0.7 µM in assay [2]. Besides, the Ratio in the assay filed under Rattus norvegicus [3] is 1.56. Further, the ED50 with Rattus norvegicus [5] stood at 0.653 mg/kg.
For the compound `CC(C)NC[C@H](O)COc1ccccc1OCCOCCOc1ccccc1OC[C@@H](O)CNC(C)C`, the Affinity constant in assay [1] amounted to 0.015 µM; in assay [2] it was 0.15 µM. For the same compound, the Ratio in the assay listed under Rattus norvegicus [3] is 0.39. Moreover, the ED50 with Rattus norvegicus [5] came to 0.384 mg/kg.
Take `CC(C)NC[C@@H](O)COc1ccccc1OCCOCCOCCOc1ccccc1OC[C@@H](O)CNC(C)C`: the Affinity constant in assay [1] amounted to 0.00085 µM; in assay [2], 0.06 µM. Further, in the assay listed under Rattus norvegicus [3], the Ratio was found to be 1.35. In assay [4], it took a dose of 0.082 mg/kg to reach the 50% effect level (ED50).
Turning to `CC(C)NC[C@@H](O)COc1ccccc1OCCCCCCOc1ccccc1OC[C@@H](O)CNC(C)C`, the figures for the Affinity constant in assay [1] and in assay [2] were 0.4 µM and 0.003 µM, respectively. Also, the Ratio in the assay listed under Rattus norvegicus [3] was found to be 0.13. In the assay with Rattus norvegicus [5], the 50% effect level (ED50) was put at a dose of 0.399 mg/kg.
For the compound `CC(C)NC[C@H](O)COc1ccc(OCCCCCCCCCCCCCCCCCCCCOc2ccc(OC[C@@H](O)CNC(C)C)cc2)cc1`, the Affinity constant in assay [1] was found to be 0.42 µM; in assay [2] it was 2.5 µM.
`CC(C)NC[C@H](O)COc1ccccc1OCCCOc1ccccc1OC[C@@H](O)CNC(C)C`: the figures for the Affinity constant in assay [1] and in assay [2] were 0.00064 µM and 0.035 µM, respectively. Further, the Ratio in the assay listed under Rattus norvegicus [3] amounted to 0.22. In the assay on Rattus norvegicus [5], this compound yielded an ED50 of 0.768 mg/kg.
`CC(C)NC[C@H](O)COc1cccc(OCCOCCOc2cccc(OC[C@@H](O)CNC(C)C)c2)c1`: the Affinity constant was 0.031 µM in assay [1] and 1 µM in assay [2].
As for `CC(C)NC[C@H](O)COc1ccc(OCCCCCCCCCCCCCCOc2ccc(OC[C@@H](O)CNC(C)C)cc2)cc1`, the Affinity constant is above 10 µM in assay [1] and 2.2 µM in assay [2].
In turn, `CC(C)NCC(O)COc1cccc2ccccc12` (stereo not given) [PROPRANOLOL] showed an ED50 in the assay with Rattus norvegicus [5] of 0.143 mg/kg.
As to `CC(C)NC[C@H](O)COc1ccc(OCCOCCOCCOc2ccc(OC[C@@H](O)CNC(C)C)cc2)cc1`, the Affinity constant in assay [1] was 0.03 µM; in assay [2] it was 0.01 µM. The Ratio in the assay listed under Rattus norvegicus [3] was found to be 185. This compound also showed an ED50 in assay [4] of 0.05 mg/kg.
